These results are taken from ChEMBL document CHEMBL5352425, “Discovery of the 4-aminopiperidine-based compound EM127 for the site-specific covalent inhibition of SMYD3” (Eur J Med Chem, 2022).

The target of experiment [1] is T1, Histone-lysine N-methyltransferase SMYD3 (Homo sapiens) (UniProt Q9H7B4).
T1 sequence (whole entry): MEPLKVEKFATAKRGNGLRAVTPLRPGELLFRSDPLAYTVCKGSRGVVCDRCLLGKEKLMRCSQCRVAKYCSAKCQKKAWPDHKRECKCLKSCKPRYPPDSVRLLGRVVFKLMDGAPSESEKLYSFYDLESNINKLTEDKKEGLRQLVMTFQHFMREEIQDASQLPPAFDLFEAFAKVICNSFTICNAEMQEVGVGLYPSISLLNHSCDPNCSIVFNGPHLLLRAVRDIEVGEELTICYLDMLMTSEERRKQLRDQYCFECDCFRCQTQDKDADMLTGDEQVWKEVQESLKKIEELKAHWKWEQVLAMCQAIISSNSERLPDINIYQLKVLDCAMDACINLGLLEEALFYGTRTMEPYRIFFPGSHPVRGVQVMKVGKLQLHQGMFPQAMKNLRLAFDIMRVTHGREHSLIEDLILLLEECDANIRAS
Description: Binding affinity to full length recombinant SMYD3 (unknown origin) overexpressed in Escherichia coli Rosetta cells assessed as covalent adduct formation by SPR analysis. The method, boiled down:
(§1)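 SPR on Biacore X100 at 15 °C: SMYD3 amine-coupled on CM5 chips at 6500–10000 RU, immobilised in HBS-T pH 7.4. Analysis buffer Tris-HCl 50 mM, NaCl 150 mM, 2 mM DTT, 0.05% Tween-20, 2% DMSO, pH 8.0, with or without SAM at saturating concentration. Equilibrium responses solvent-corrected.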

Experiment [2] deals with T1, Histone-lysine N-methyltransferase SMYD3 (Homo sapiens). Nature of the experiment: Binding affinity to full length recombinant SMYD3 (unknown origin) at Cys186 residue overexpressed in Escherichia coli Rosetta cells assessed as covalent adduct formation measured for 24 hrs by LC-MS analysis. Particulars: dose 1-100 µM. The method, boiled down:
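Recombinant SMYD3 expressed in E. coli Rosetta 2, final 10 μM, incubated at 23 °C in Tris 50 mM pH 8.0, 75 mM NaCl with compound at final 1, 10 or 100 μM, or equimolar 10 μM with sampling at 0–24 h. Samples DTT-denatured at 56 °C, iodoacetamide-alkylated, digested overnight with trypsin plus chymotrypsin at 30 °C, then analysed by LC-MS/MS on Q-ToF for adducted peptides. Triplicate.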

Experiment [3] shares this target. Description: Inhibition of full length recombinant SMYD3 (unknown origin) at 50 uM measured for 1 hr by LC-ESI-MS analysis relative to control. A digest of the protocol:
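SMYD3 preincubated 1 h at 23 °C with compound (SMYD3 5 μM, compound 50 μM, 2% DMSO), or at 5 μM compound for 1 or 24 h. Stopped with H2O/AcCN/FA, peptide methylation quantified by LC-ESI-MS. Duplicate.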

Experiment [4] deals with T2, Histone-lysine N-methyltransferase SMYD3 (Homo sapiens, UniProt Q9H7B4).
T2 sequence (Q9H7B4 whole entry): T1 sequence (whole entry)
Nature of the experiment: Binding affinity to full length recombinant SMYD3 (unknown origin) overexpressed in Escherichia coli Rosetta cells assessed as dissociation constant by SPR analysis. A digest of the protocol: as §1

Experiment [5] deals with MDA-MB-231. Description: Antiproliferative activity against in human MDA-MB-231 cells assessed as reduction in cell viability measured after 48 hrs by trypan blue staining based phase contrast microscopic analysis. It is filed as functional. A digest of the protocol: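 MDA-MB-231 cells in DMEM with 10% FBS and penicillin/streptomycin at 37 °C, 5% CO2, treated 48 h at 5 μM (vehicle 0.5% DMSO, DMSO control). Floating plus trypsinized adherent cells pooled, mixed with 0.01% trypan blue, unstained and stained cells counted by phase-contrast microscopy, % viable cells calculated. Mean ± SD, n=3.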

For experiment [6], the target named is T1, Histone-lysine N-methyltransferase SMYD3 (Homo sapiens). Description: Inhibition of SMYD3 in human HCT-116 cells assessed as decrease in ERK1/2 phosphorylation upto 5 uM by immunoblotting analysis. It counts as cell-based. The note with it: time 48-72 hrs, TDE = time-dependent effect. The method, boiled down: (§2)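 HCT116 or MDA-MB-231 cells treated with compound, DMSO as control. Whole-cell lysates in Tris/EDTA/NaCl/1% Triton X-100 with protease and phosphatase inhibitors. 20 μg protein run on 7.5% SDS-PAGE and blotted to nitrocellulose, probed for phospho-ERK1/2 (Thr202/Tyr204), total ERK1/2 and cleaved PARP, with actin as loading control.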

Experiment [7] has the same target. Description: Inhibition of SMYD3 in human HCT-116 cells assessed as decrease in ERK1/2 phosphorylation measured for 48 to 72 hrs by immunoblotting analysis. It is filed as cell-based. The note with it: dose <= 5.0 µM, time 48-72 hrs. A digest of the protocol:
as §2

The target is the same in experiment [8]. Nature of the experiment: Inhibition of SMYD3 in human MDA-MB-231 cells assessed as decrease in ERK1/2 phosphorylation upto 5 uM by immunoblotting analysis. The note with it: time 48-72 hrs, TDE = time-dependent effect. It counts as cell-based. A digest of the protocol:
as §2

For experiment [9] the target is unchanged. Nature of the experiment: Inhibition of SMYD3 in human MDA-MB-231 cells assessed as decrease in ERK1/2 phosphorylation measured for 48 to 72 hrs by immunoblotting analysis. It counts as cell-based. Particulars: dose <= 5.0 µM, time 48-72 hrs. The method, boiled down: as §2
Experiment [10] shares this target. Description: Inhibition of SMYD3 in human HCT-116 cells assessed as decrease in cleaved PARP level at 5 uM measured for 48 to 72 hrs by immunoblotting analysis. It counts as cell-based. The note with it: time 48-72 hrs. A digest of the protocol:
as §2

The target is the same in experiment [11]. Description: Inhibition of SMYD3 in human MDA-MB-231 cells assessed as decrease in cleaved PARP level at 5 uM measured for 48 to 72 hrs by immunoblotting analysis. It is filed as cell-based. Particulars: time 48-72 hrs. The method, boiled down:
as §2

Experiment [12] has as its target T2, Histone-lysine N-methyltransferase SMYD3. Description: Inhibition of full length recombinant SMYD3 (unknown origin) measured at 24 hrs.
For experiment [13], the system named is MDA-MB-231. Description: Downregulation of CDK2 mRNA expression in human MDA-MB-231 cells at 50 uM measured for 48 to 72 hrs by RT-qPCR analysis. It counts as functional, cell-based. The note with it: time 48-72 hrs. The method, boiled down: (§3)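 MDA-MB-231 or SMYD3-knockout (CRISPR/Cas9) MDA-MB-231 cells in DMEM/10% FBS treated 48 h with 0.5–50 μM compound, or 72 h with reference inhibitor at 10–50 μM; DMSO control. Total RNA extracted with TRI reagent, CDK2, c-MET, FN1 and N-CAD transcripts measured by RT-qPCR and quantified by the ddCT method.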

Experiment [14] has as its system MDA-MB-231. Nature of the experiment: Downregulation of c-MET mRNA expression in human MDA-MB-231 cells at 50 uM measured for 48 to 72 hrs by RT-qPCR analysis. Particulars: time 48-72 hrs. It is filed as functional, cell-based. A digest of the protocol:
as §3

Experiment [15] deals with MDA-MB-231. Nature of the experiment: Downregulation of FN1 mRNA expression in human MDA-MB-231 cells at 50 uM measured for 48 to 72 hrs by RT-qPCR analysis. The note with it: time 48-72 hrs. It is filed as functional, cell-based. The method, boiled down: as §3
For experiment [16], the system named is MDA-MB-231. Description: Downregulation of N-cadherin mRNA expression in human MDA-MB-231 cells at 50 uM measured for 48 to 72 hrs by RT-qPCR analysis. It is filed as functional, cell-based. The note with it: time 48-72 hrs. The method, boiled down:
as §3

Experiment [17] has as its target T1, Histone-lysine N-methyltransferase SMYD3 (Homo sapiens). Description: Inhibition of full length recombinant SMYD3 (unknown origin) at 5 uM measured at 24 hrs by LC-ESI-MS analysis relative to control.

Activity calls are given as the source filed them. No cut-off for these calls is given here.

As to `O=C(CCl)NC1CCN(C(=O)c2cc(C3CC3)on2)CC1`, the outcome in experiment [1] was Active. In addition, the Activity entry in [2] was “Dose-Dependent Effect”. Also, the inhibition in experiment [3] was 14%.

Take `O=C(NC1CCNCC1)c1cc(C2CC2)on1`: the Kd in experiment [4] was 32 µM. Moreover, the inhibition in experiment [3] is 29.1%; in experiment [6], “Tde”; in experiment [7], “Dose-Dependent Effect”; in [8], “Tde”; in experiment [9] it was “Dose-Dependent Effect”. Besides, in the experiment on MDA-MB-231 [5], the outcome was inactive. Besides, the inhibition result in experiment [10] and in [11] was “inactive” in each case.

On to `O=C1Cc2cc(C(=O)N[C@H]3C[C@H]4CC[C@@H](C3)C4S(=O)(=O)CC3CCN(CCCC(F)(F)F)CC3)c(Cl)cc2N1` (some centres undefined), for which the inhibition in experiment [3] amounted to 100%; in experiment [17] it was 50.2%. The IC50 in experiment [12] is 0.689 µM. Moreover, the outcome with MDA-MB-231 [13], with MDA-MB-231 [14], in the experiment on MDA-MB-231 [15] and in the experiment with MDA-MB-231 [16] was Active.
